Test results: PubChem BioAssay AID624038 (The Scripps Research Institute Molecular Screening Center, 2012)
About 1,100 (0.31%) of roughly 360,000 compounds were called active. The sample holds actives, similar compounds and a random draw of the others, so the mix is not that of the screen. Values without a mark were called inactive.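 The calls were made as follows: active = activation above the run cutoff, the mean activation of all test compounds plus 3 SD (cut at about 18% in these data); inactive = the rest.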

Target: Muscarinic acetylcholine receptor M5 (Homo sapiens) (UniProt P08912)
Sequence (P08912 whole entry, looked up): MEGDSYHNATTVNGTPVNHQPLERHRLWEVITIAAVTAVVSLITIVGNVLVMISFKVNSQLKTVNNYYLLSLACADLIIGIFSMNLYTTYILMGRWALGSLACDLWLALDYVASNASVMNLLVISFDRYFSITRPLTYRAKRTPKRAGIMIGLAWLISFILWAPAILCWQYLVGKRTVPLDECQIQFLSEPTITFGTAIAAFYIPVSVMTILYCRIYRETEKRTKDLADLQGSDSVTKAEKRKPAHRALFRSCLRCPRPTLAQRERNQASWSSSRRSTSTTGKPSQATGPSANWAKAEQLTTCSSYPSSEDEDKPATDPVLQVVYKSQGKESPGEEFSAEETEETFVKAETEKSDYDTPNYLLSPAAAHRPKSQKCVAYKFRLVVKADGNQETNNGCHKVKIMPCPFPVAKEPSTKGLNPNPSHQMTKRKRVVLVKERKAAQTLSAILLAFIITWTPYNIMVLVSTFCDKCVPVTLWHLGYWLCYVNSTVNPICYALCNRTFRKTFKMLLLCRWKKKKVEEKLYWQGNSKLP
Test: human M5 muscarinic receptor positive allosteric modulators, primary screen, CHO-K1 cells, Fluo-8 calcium fluorescence (AID 624038)
Conditions: CHO-K1 hM5, Fluo-8 calcium, ACh EC20 PAM; at 3 µM; stronger effect = higher value; 0% = ACh EC20, 100% = ACh EC100
Summary of the method: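 Measured by: Fluo-8 calcium fluorescence; material: human M5 receptor in CHO-K1 cells; schedule: Post-acetylcholine fluorescence recording 140 s; benchmarks: low control EC20 acetylcholine (0%), high control EC100 acetylcholine (100%); read-out: Max/basal fluorescence ratio as % of EC20–EC100 ACh window; compound: single dose, 3 µM nominal final test concentration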

Structure (SMILES)	activation
O=C(OC12CC3CC(CC(C3)C1)C2)c1ccc(NCc2cc(O)ccc2O)cc1	21.9% (active)
CCOC(=O)c1ccc2c(c1)nc(SCC(=O)NC(C)C)n2CC	0.07%
O=C(Cn1[nH]c(=O)c2ccccc2c1=O)Nc1cccc(-c2nnc3n2CCCCC3)c1	22.3% (active)
CCC(C(=O)N1CCN(S(=O)(=O)c2sc(C(=O)O)c(C)c2C(=O)O)CC1)c1ccccc1 (stereo not drawn)	5.73%
COc1ccc(COC(=O)N/N=C(\C)CC(=O)Nc2ccc(Cl)cc2)cc1	-3.42%
COc1cc(OC)cc(C(=O)NCC(=O)OCC(=O)NC(C)CCc2ccccc2)c1 (stereo not drawn)	21.1% (active)
COc1cc(Cn2c3ccc(NC(=O)CC(C)c4ccccc4)cc3c(=O)n2C)ccc1F (stereo not drawn)	-5.77%
O=C(COC(=O)/C=C/c1nc2ccccc2s1)Nc1ccccc1Oc1ccccc1	1.93%
Cc1ccc(NC(=O)CSc2nnc(CNC(=O)c3ccccc3F)o2)cc1Cl	-1.76%
N#CC1=C(N)OC2=C(C(=O)CCC2)C1C1CC=CCC1 (stereo not drawn)	-4.35%
Cc1ccc2[nH]c(=O)c(CN(C)S(=O)(=O)c3cccc4nonc34)cc2c1	4.24%
CCCNC(=O)C1(C)CCN(Cc2ccc(Cl)c(Cl)c2)C1 (stereo not drawn)	0.24%
O=C(NNc1nc(N2CCCC2)nc(N2CCCC2)n1)c1ccccc1	6.43%
CCOc1cc(C(C(=O)NCC2CCCO2)N(C(=O)Cn2nnc3ccccc32)c2cccc(OC)c2)ccc1O (stereo not drawn)	19% (active)
CCCn1c(O)c(CN2CCCC(C)C2)c(C)c(C#N)c1=O (stereo not drawn)	-2.92%
Cc1ccc(C(=O)NC2CCN(C(=O)Nc3ccc(F)cc3)CC2)cc1	-2.54%
Cn1ncc2c(NNC(=O)Cc3cccc4ccccc34)ncnc21	6.42%
C=CC[C@@H](CC(=O)N[C@@H](CO)Cc1ccccc1)C(=O)N[C@H](COC(=O)[C@H](CC=C)CC(=O)OC(C)(C)C)Cc1ccccc1	12.5%
COc1ccc(OCc2cccc(C(=O)N3CCCC3)c2)cc1	19.1% (active)
CCOc1ccc(C(=O)CCC(=O)Nc2ccncc2)cc1	-11.9%
CC(C)(C)NC(=O)CN(C(=O)c1csnn1)c1ccccc1-c1ccccc1	-2.48%
CC(=O)Oc1ccc(-c2cccc(C(=O)N3CCCCC3)c2)cc1	-3.42%
CC(=O)Nc1ccc(N2C(=O)CCC2=O)cc1C	30.9% (active)
CC(NC(=O)c1cc2cc(Cl)ccc2oc1=N)c1ccccc1 (stereo not drawn)	35.2% (active)

Structure (SMILES)	activation
Cc1nn(Cc2ccc(F)cc2)c(C)c1NC(=O)c1noc2c1CCc1ccccc1-2	-7.62%
CC1CN(CCOc2ccccc2[N+](=O)[O-])CC(C)O1 (stereo not drawn)	8.76%
CCCCn1nc(C(=O)OCC(=O)Nc2sccc2C(N)=O)c2ccccc2c1=O	-5.8%
CC(C)CN(C(=O)CSc1nncn1C)C1CCS(=O)(=O)C1 (stereo not drawn)	11.7%
CCC1CCCCN1CCNC(=O)c1[nH]c(C)c(C(C)=O)c1C (stereo not drawn)	20.7% (active)
COc1cc(C(=O)NC2CCN(C)CC2)ccc1Nc1ncc2c(n1)N(C1CCC(O)CC1)CCC(=O)N2C (stereo not drawn)	-2.26%
COc1ccc(OC)c(S(=O)(=O)Nc2ccccc2F)c1	-7.66%
CCN1CCN(C(=O)C2CCCN(S(=O)(=O)c3ccc(OC)c(OC)c3)C2)CC1 (stereo not drawn)	-3.07%
COc1cc(C(=O)OCC(=O)NC(C)CCc2ccccc2)cc(OC)c1OC (stereo not drawn)	-10.1%
CCCCNC(=O)N(O)C1N(/N=C/c2ccccc2O)C(=S)SC1(C)C (stereo not drawn)	-0.6%
CN1CCC(=NNC(=O)CN(c2cccc(Cl)c2)S(C)(=O)=O)CC1	7.47%
O=C(O)c1ccc(COCC(F)(F)F)cc1	-0.76%
O=C(CNC(=O)c1ccccc1F)c1ccc(Br)cc1	1.83%
CCN(CC)C(=O)CN(c1cccc(OC)c1)S(=O)(=O)c1ccc(C)cc1	24% (active)
Cc1cccc(-c2noc(-c3ccc(F)cc3)n2)c1	18.1% (active)
Cc1cccn2c(=O)c3cc(C#N)c(=O)n(CCCN4CCOCC4)c3nc12	-0.36%
Oc1c(C(c2cccs2)N2CCN(c3ccc(F)cc3)CC2)sc2ncnn12 (stereo not drawn)	-5.38%
CCOC1CS(=O)(=O)CC1OCC (stereo not drawn)	27.7% (active)
C[C@H]1COC(=O)[C@H](CC(=O)OC(C)(C)C)C/C=C\C[C@@H](CC(=O)N[C@H](CO)Cc2ccccc2)C(=O)N1	20.5% (active)
Cc1cccn2c(=O)c3cc(C(=O)NCCN4CCOCC4)c(=N)n(Cc4cccnc4)c3nc12	28.1% (active)
O=C(NCc1ccco1)c1cccc(-c2ccc3nncn3c2)c1	-4.68%
Cc1ccc2[nH]c(=O)c(COC(=O)c3ccccn3)cc2c1	-8.69%
FC(F)(F)c1ccnc(Oc2ccc(C3=NCCS3)cc2)c1	-0.95%
OC[C@H]1O[C@@H](c2nc(-c3nc(-c4ccc(F)cc4)no3)cs2)[C@H](O)[C@@H](O)[C@H]1O	-2.26%

Structure (SMILES)	activation
O=C(CNC(=O)COc1ccccc1)NCCc1ccccn1	-11%
CC(=O)c1c(C)[nH]c(C(=O)NCc2ccc(C)cc2)c1C	11.5%
O=C(COC(=O)c1ccc(Cl)nc1)NCc1cccs1	-12.7%
COc1ccc(NC(=O)CC(NC(C)c2ccccc2)C(=O)O)cc1 (stereo not drawn)	-1.9%
Cc1cccc(N(C(=O)Cc2cccs2)C(C(=O)NC2CCCC2)c2ccsc2)c1 (stereo not drawn)	-1.6%
O=C(CCN1C(=O)[C@@H]2Cc3ccccc3CN2C1=O)NCc1ccccc1	21.5% (active)
COc1ccc(C(C(=O)NC2CCCCC2)N(C(=O)CCl)c2ccccc2Cl)cc1 (stereo not drawn)	28.1% (active)
CC(=O)NC(CC(=O)Nc1nccs1)c1ccccc1 (stereo not drawn)	3.53%
Cc1ccc(C(=O)NC2CCN(C(=O)Nc3ccccc3Cl)CC2)cc1	-7.16%
Cc1cc(C)cc(NC(=O)N2CCC(NC(=O)c3ccc(F)cc3)CC2)c1	18.7% (active)
O=C(/C=C/c1c(F)cccc1Cl)Nc1nn[nH]n1	-6.11%
CCCCSc1nnc(-c2ccc(C)cc2)o1	19.1% (active)
O=C(Nc1cc(S(=O)(=O)N2CCOCC2)ccc1OCC(F)(F)F)c1ccc(N2CCCC2=O)cc1	-1.35%
CC(C)(C)n1nc(Cc2cccc3ccccc23)c(C#N)c1N	-3.53%
O=C(NC1=NCCS1)c1ccc(Cl)s1	2.85%
COc1ccc(-c2c(C#Cc3ccccc3)c3ccccc3n2C)cc1	0.62%
CC(=O)N1CC[n+]2c(-c3ccc([N+](=O)[O-])cc3)csc21	20% (active)
O=C(NCc1ccccc1)C1c2ccccc2OCC(=O)N1C1CC1 (stereo not drawn)	6.75%
CCCCn1c(N)c(N(CCC(C)C)C(=O)CC2OC(=O)c3ccccc32)c(=O)[nH]c1=O (stereo not drawn)	-2.77%
Cc1ccc(NC(=O)CSc2nnc(CNC(=O)c3ccccc3F)o2)cc1	0.28%
CSc1ccc(C(=O)C2CCCN(C(=O)c3ccc(C)nc3)C2)cc1 (stereo not drawn)	-1.27%
O=C(CS(=O)(=O)c1ccccc1)Nc1ccc(S(=O)(=O)Nc2ccccn2)cc1	-5.27%
Cc1cc(C)n(Cc2cnc(N3CCOCC3)s2)n1	-0.72%
O=C(NNC(=O)C1CCC1)c1ccccc1	2.72%

Structure (SMILES)	activation
COc1cccc(N(CC(=O)N2CCc3ccccc3C2)S(C)(=O)=O)c1	-6.56%
C[C@H](NC(=O)c1[nH]cnc1C(=O)Nc1nccs1)c1ccccc1	6.95%
Cc1ccc(C(C)(C)C)c(OCCCCN2CCCC2)c1	-4.25%
COC(=O)CNC(=O)c1ccccc1F	22.4% (active)
COc1ccccc1NC(=O)c1c(Br)cnn1C	0.59%
CCC1=[N+]([O-])C(C)(/C(C)=N\O)N(O)C1(C)C (stereo not drawn)	3.88%
CC(=O)c1c(C)[nH]c(C(=O)NCCCN2CCCC2)c1C	18.1% (active)
Cc1nn(Cc2ccccc2)c(C)c1NS(=O)(=O)c1ccccc1	-9.59%
CCOC(=O)C1CCCN(C(=O)c2ccc(N(C)C)cc2)CC1 (stereo not drawn)	-2.3%
CN(C)c1ccc(/C=N/NC(=O)C(O)c2ccc(Br)cc2)cc1 (stereo not drawn)	20.2% (active)
Cc1ccc(C2SCC(=O)N2c2ccccc2)cc1 (stereo not drawn)	13.5%
Brc1cccc(-c2nnc3n2CCC3)c1	-2.96%
O=C(Cc1ccccc1Cl)N1CCN(c2ccccn2)CC1	-0.15%
CCN(CCn1cccn1)C(=O)CC1C(=O)NCCN1Cc1cccc(OC)c1OC (stereo not drawn)	-1.21%
CCCc1nc(N2CCN(C)CC2)c2sc(=S)n(-c3ccccc3)c2n1	-2.27%
CCc1ccc(NC(=O)C(=O)N/N=C(\C)CC(=O)NCCOC)cc1	3.15%
Cc1ccc(S(=O)(=O)N(C)C)cc1NC(=O)/C=C/c1cccs1	-1.18%
Cc1cc(NS(=O)(=O)c2ccc(NC(=O)c3cccc(OC(F)F)c3)cc2)nc(C)n1	1.34%
Cc1noc(/C=C/c2ccco2)c1S(=O)(=O)N1CCC(C(=O)N2CCc3ccccc32)CC1	-9.2%
Cc1cccc(C(=O)NC2CCN(CC(=O)Nc3cccc(Cl)c3)CC2)c1	-2.77%
CCOc1ccc(N(C)S(=O)(=O)c2cnc[nH]2)cc1	11.8%
